# ChEMBL document CHEMBL3593159, “Identification of 5-nitrofuran-2-amide derivatives that induce apoptosis in triple negative breast cancer cells by activating C/EBP-homologous protein expression” (Bioorg Med Chem, 2015)
# Assays:
# HCC1806 = experiment: Cytotoxicity against human HCC1806 cells assessed as reduction in cell viability incubated for 3 days by cell-titer-Glo reagent based assay; assay type: functional; details: for IC50: HCC1806, 72 h
# Method in brief: (§1)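 Viability by CellTiter-Glo (ATP read-out). Cells plated at 3 × 10³/well in 384-well format overnight, then exposed to compound over a range (0.125–20 µM for initial series) for 3 d in RPMI 1640 with 10% FBS at 37°C, 5% CO₂. IC₅₀ fitted from dose–response curve.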
# HEK-293T = experiment: Increase in CHOP expression in HEK293T cells stably transfected with luciferase gene at 10 uM incubated for 24 hrs by luciferase reporter gene assay; assay type: functional, Homo sapiens
# Method in brief: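 HEK293T cells stably carrying CHOP-, ERSE- or UPRE-luciferase reporters plated 7 × 10³/well in 384-well plates, after 16 h given compound (10 µM), tunicamycin 1 µg/mL or DMSO for 24 h; luciferase by Bright-Glo. Means of 4 replicate wells, representative of 3 experiments.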
# HCC38 = experiment: Cytotoxicity against human HCC38 cells assessed as reduction in cell viability incubated for 3 days by cell-titer-Glo reagent based assay; assay type: functional; details: for IC50: HCC38, 72 h; method in brief: as §1
# HEK293 = experiment: Increase in CHOP mRNA expression in HEK293 cells at 10 uM incubated for 24 hrs by qRT-PCR method; assay type: functional, Homo sapiens
# Method in brief: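 HEK293 cells given 10 µM compound or DMSO for 24 h; CHOP mRNA by qRT-PCR. Means of 3 replicate wells, 3 independent experiments, Student's t-test vs control.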
# HCC1143 = experiment: Cytotoxicity against human HCC1143 cells assessed as reduction in cell viability incubated for 3 days by cell-titer-Glo reagent based assay; assay type: functional; details: for IC50: HCC1143, 72 h; method in brief: as §1
Structure (SMILES),IC50 (HCC1806) [µM],further results
Cc1ccc(NC(=O)c2ccc([N+](=O)[O-])o2)cc1,6.7,–
O=C(Nc1ccc(I)cc1)c1ccc([N+](=O)[O-])o1,6.2,fold change (FC) (HEK-293T): 24; Activity (HCC38): Dose-dependent effect; IC50 (HCC38): 8.7 µM; Activity (HCC1806): Dose-dependent effect; fold change (FC) (HEK293): 30; Activity (HCC1143): Dose-dependent effect; IC50 (HCC1143): 9.5 µM
CC(C)Cc1ccccc1NC(=O)c1ccc([N+](=O)[O-])o1,> 40,–
O=C(Nc1ccc(N2CCCCC2)c(F)c1)c1ccco1,> 40,–
COc1ccc(Cl)cc1NC(=O)c1ccc([N+](=O)[O-])o1,7,–
O=C(Nc1ccc(N2CCOCC2)c(Br)c1)c1ccco1,> 40,–
CCC1CCN(c2ccc(NC(=O)c3ccco3)cc2Cl)CC1,> 40,–
O=C(Nc1cccc(OC(F)(F)F)c1)c1ccc([N+](=O)[O-])o1,19.6,–
CCc1ccc(NC(=O)c2ccc([N+](=O)[O-])o2)cc1,5,–
O=C(Nc1ccc(N2CCN(Cc3ccccc3F)CC2)cc1)c1ccc([N+](=O)[O-])o1,3,IC50 (HCC38): 1.9 µM; IC50 (HCC1143): 3.8 µM
